Converted amounts (≈) assume the structure as drawn. The source made the active and inactive calls. The rule behind the calls is not given here. Bounds are passed on as bounds.

For assay [1], the system named is Aspergillus niger. The assay can be described thus: Antifungal activity against Aspergillus niger after 96 hrs by dry weight calculation. Format: functional, organism-based. An outline of the steps: (§1)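 Fungicidal testing with double-fold drug dilutions in Sabouraud dextrose broth. Tubes inoculated with 1 ml spore suspension (2 × 10^5 spores/ml) and shaken at 200 rpm at 28 °C for 96 h. Drug was added at mid-logarithmic growth. Growth was measured as sample dry weight after drying at 60 °C.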

Assay [2] relates to Candida albicans. The assay can be described thus: Antifungal activity against Candida albicans after 96 hrs by dry weight calculation. Format: functional, organism-based. An outline of the steps:
as §1

The subject of assay [3] is Escherichia coli. The experiment in a line: Antibacterial activity against Escherichia coli ATCC 25938 at 1 to 1000 ug/ml after overnight incubation by disc diffusion method. In kind it is functional. Summed up:
(§2)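 Disc diffusion on Mueller-Hinton agar. Plates seeded with 0.1 ml bacterial suspension (2 × 10^6 cfu/ml). Sterile 6 mm paper discs were impregnated with compound solutions at 1–1000 µg/ml and incubated at 37 °C overnight. Read-out was the diameter of the clear inhibition zone. Stocks were 1 mg/ml in 4% Tween 80 or 4% propylene glycol.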
(A growth-free zone around the sample is the usual read-out of agar diffusion tests.)

Assay [4] concerns Klebsiella pneumoniae. The assay can be described thus: Antibacterial activity against Klebsiella pneumoniae isolate J/1/4 at 1 to 1000 ug/ml after overnight incubation by disc diffusion method. In kind it is functional. An outline of the steps: as §2
Assay [5] has as its system Staphylococcus aureus. The experiment in a line: Antibacterial activity against Staphylococcus aureus ATCC 25923 at 1 to 1000 ug/ml after overnight incubation by disc diffusion method. Format: functional. An outline of the steps:
as §2

The subject of assay [6] is Pseudomonas aeruginosa. The assay can be described thus: Antibacterial activity against Pseudomonas aeruginosa ATCC 27853 at 1 to 1000 ug/ml after overnight incubation by disc diffusion method. Format: functional. An outline of the steps: as §2
The subject of assay [7] is Vibrio cholerae. The experiment in a line: Antibacterial activity against Vibrio cholerae isolate 7201 at 1 to 1000 ug/ml after overnight incubation by disc diffusion method. Format: functional.
Assay [8] relates to Vibrio cholerae. The experiment in a line: Antibacterial activity against Vibrio cholerae isolate 720 at 1 to 1000 ug/ml after overnight incubation by disc diffusion method. Format: functional.
Assay [9] relates to Bacillus subtilis. The experiment in a line: Antibacterial activity against Bacillus subtilis UC564 at 1 to 1000 ug/ml after overnight incubation by disc diffusion method. In kind it is functional. Summed up: as §2
Assay [10] relates to Shigella dysenteriae. The experiment in a line: Antibacterial activity against Shigella dysenteriae isolate 3 at 1 to 1000 ug/ml after overnight incubation by disc diffusion method. In kind it is functional.
Assay [11] concerns Enterococcus faecalis. The experiment in a line: Antibacterial activity against Enterococcus faecalis isolate 29212 at 1 to 1000 ug/ml after overnight incubation by disc diffusion method. Format: functional. Summed up:
as §2

In assay [12] the test system is Shigella flexneri. The assay can be described thus: Antibacterial activity against Shigella flexneri DN13 at 1 to 1000 ug/ml after overnight incubation by disc diffusion method. In kind it is functional. An outline of the steps: as §2
Assay [13] deals with Salmonella typhi. The experiment in a line: Antibacterial activity against Salmonella typhi DIRW at 1 to 1000 ug/ml after overnight incubation by disc diffusion method. In kind it is functional. To be noted: Salmonella enterica subsp. enterica serovar Typhi.
For assay [14], the system named is Vibrio parahaemolyticus. The experiment in a line: Antibacterial activity against Vibrio parahaemolyticus isolate 72016 at 1 to 1000 ug/ml after overnight incubation by disc diffusion method. Format: functional. Summed up:
as §2

Assay [15] deals with Micrococcus luteus. The experiment in a line: Antibacterial activity against Micrococcus luteus AGD1 at 1 to 1000 ug/ml after overnight incubation by disc diffusion method. In kind it is functional. Summed up:
as §2

For assay [16], the system named is Salmonella typhimurium. The assay can be described thus: Antibacterial activity against Salmonella Typhimurium isolate 11 at 1 to 1000 ug/ml after overnight incubation by disc diffusion method. Format: functional, organism-based. To be noted: Salmonella enterica subsp. enterica serovar Typhimurium. Summed up:
as §2

For assay [17], the system named is Aspergillus niger. The assay can be described thus: Antifungal activity against Aspergillus niger at 1 to 1500 ug/ml after 96 hrs by disc diffusion method. In kind it is functional. An outline of the steps: (§3)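 Disc diffusion on Sabouraud dextrose agar. Plates seeded with 0.1 ml fungal spore suspension (2 × 10^5 spores/ml). Sterile 6 mm discs were impregnated with compound solutions at 1–1500 µg/ml and incubated at 28 °C for 96 h. Read-out was the clear inhibition zone. Strains were clinical isolates.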

Assay [18] has as its system Candida albicans. The experiment in a line: Antifungal activity against Candida albicans at 1 to 1500 ug/ml after 96 hrs by disc diffusion method. Format: functional. An outline of the steps: as §3
Assay [19] concerns Candida tropicalis. The assay can be described thus: Antifungal activity against Candida tropicalis at 1 to 1500 ug/ml after 96 hrs by disc diffusion method. Format: functional. Summed up: as §3
Assay [20] concerns Cryptococcus neoformans. The experiment in a line: Antifungal activity against […] at 1 to 1500 ug/ml after 96 hrs by disc diffusion method. In kind it is functional, organism-based. Summed up: as §3
For assay [21], the system named is Aspergillus niger. The assay can be described thus: Antifungal activity against Aspergillus niger after 96 hrs. In kind it is functional. Summed up: (§4)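 Clinical isolates grown on Sabouraud dextrose agar at 28 °C. MIC was set by broth dilution in Sabouraud dextrose broth (0.1 ml of 2 × 10^5 spores/ml, 1–1500 µg/ml) or by agar dilution (2 × 10^5 spores/spot), with an antibiotic control, at 28 °C for 96 h. The lowest concentration with no visible growth was taken.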

The subject of assay [22] is Candida albicans. The assay can be described thus: Antifungal activity against Candida albicans after 96 hrs. In kind it is functional. An outline of the steps:
as §4

Assay [23] deals with Candida tropicalis. The experiment in a line: Antifungal activity against Candida tropicalis after 96 hrs. In kind it is functional. An outline of the steps:
as §4

The subject of assay [24] is Escherichia coli. The experiment in a line: Antibacterial activity against Escherichia coli ATCC 25938. In kind it is functional. An outline of the steps: (§5)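 MIC by broth and agar dilution. Broth: 0.1 ml suspension (2 × 10^6 cfu/ml) in Mueller-Hinton broth with test drug at 1–1000 µg/ml, 37 °C overnight. Agar: serial drug dilutions in Mueller-Hinton agar, spot-inoculated with 2 × 10^6 cfu/spot, 37 °C for 24 h. MIC was the lowest concentration with no visible growth. Antibiotic controls were included.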

Assay [25] deals with Klebsiella pneumoniae. The assay can be described thus: Antibacterial activity against Klebsiella pneumoniae isolate J/1/4. In kind it is functional. Summed up: as §5
Assay [26] relates to Staphylococcus aureus. The experiment in a line: Antibacterial activity against Staphylococcus aureus ATCC 25923. In kind it is functional. An outline of the steps: as §5
The subject of assay [27] is Pseudomonas aeruginosa. The experiment in a line: Antibacterial activity against Pseudomonas aeruginosa ATCC 27853. In kind it is functional. An outline of the steps:
as §5

The test system of assay [28] is Vibrio cholerae. The assay can be described thus: Antibacterial activity against Vibrio cholerae isolate 7201. Format: functional.
For assay [29], the system named is Bacillus subtilis. The experiment in a line: Antibacterial activity against Bacillus subtilis UC564. In kind it is functional. An outline of the steps:
as §5

For assay [30], the system named is Shigella dysenteriae. The assay can be described thus: Antibacterial activity against Shigella dysenteriae isolate 3. Format: functional.
The subject of assay [31] is Enterococcus faecalis. The assay can be described thus: Antibacterial activity against Streptococcus faecalis isolate 29212. Format: functional. An outline of the steps: as §5
The subject of assay [32] is Shigella flexneri. The assay can be described thus: Antibacterial activity against Shigella flexneri DN13. Format: functional. Summed up:
as §5

The subject of assay [33] is Salmonella typhi. The assay can be described thus: Antibacterial activity against Salmonella typhi DIRW. Conditions: Salmonella enterica. In kind it is functional, Salmonella enterica subsp. enterica serovar Typhi.
In assay [34] the test system is Vibrio parahaemolyticus. The assay can be described thus: Antibacterial activity against Vibrio parahaemolyticus isolate 72016. In kind it is functional. Summed up: as §5
The subject of assay [35] is Micrococcus luteus. The assay can be described thus: Antibacterial activity against Micrococcus luteus AGD1. Format: functional. Summed up:
as §5

The test system of assay [36] is Salmonella typhimurium. The assay can be described thus: Antibacterial activity against Salmonella Typhimurium isolate 11. In kind it is functional, Salmonella enterica subsp. enterica serovar Typhimurium. Conditions: Salmonella enterica. Summed up: as §5
The subject of assay [37] is Cryptococcus neoformans. The assay can be described thus: Antifungal activity against […] after 96 hrs. In kind it is functional. Summed up: as §4

As a reminder, the MIC is the lowest concentration found to suppress growth. Lower therefore signals greater potency. With `O=C(c1ccccc1)c1c(-c2ccccc2)cc2c3ccccc3ccn12`, the Activity result with Aspergillus niger [1] and in the assay on Candida albicans [2] was “Dose-dependent effect” each time. Further, the “diameter of the inhibition zone (DIZ)” value in the assay with Escherichia coli [3] is on record as 10 mm; in the assay with Klebsiella pneumoniae [4], 10.5 mm; in the assay with Staphylococcus aureus [5], 8.5 mm; in the assay with Pseudomonas aeruginosa [6], 8.1 mm; in the assay with Vibrio cholerae [7] it was 9 mm; in the assay on Vibrio cholerae [8], 9 mm. Besides, the “diameter of the inhibition zone (DIZ)” value in the assay on Bacillus subtilis [9] stood at 10.2 mm; in the assay on Shigella dysenteriae [10] it was 8 mm; in the assay on Aspergillus niger [17], 12 mm; with Candida albicans [18], 30 mm; with Candida tropicalis [19], 10 mm. Moreover, the “diameter of the inhibition zone (DIZ)” value in the assay with Enterococcus faecalis [11], in the assay with Shigella flexneri [12], in the assay on Salmonella typhi [13], in the assay on Vibrio parahaemolyticus [14], in the assay with Micrococcus luteus [15] and in the assay on Salmonella typhimurium [16] was “inactive” each time. For the same molecule, in the assay on Cryptococcus neoformans [20], the “diameter of the inhibition zone (DIZ)” value is “inactive”. Also, the MIC in the assay with Aspergillus niger [21] turned out to be 500 µg/mL (≈ 1440 µM); against Candida albicans [22] it was 500 µg/mL (≈ 1440 µM); against Candida tropicalis [23], 1000 µg/mL (≈ 2880 µM); against Escherichia coli [24], 32 µg/mL (≈ 92.1 µM); in the assay on Klebsiella pneumoniae [25], 64 µg/mL (≈ 184 µM); against Staphylococcus aureus [26], 128 µg/mL (≈ 368 µM). Besides, the minimal inhibitory concentration (MIC) against Pseudomonas aeruginosa [27] came to 128 µg/mL (≈ 368 µM); against Vibrio cholerae [28], 64 µg/mL (≈ 184 µM); against Bacillus subtilis [29] it was 32 µg/mL (≈ 92.1 µM); with Shigella dysenteriae [30] it was 128 µg/mL (≈ 368 µM); in the assay with Enterococcus faecalis [31], 500 µg/mL (≈ 1440 µM); with Shigella flexneri [32], 500 µg/mL (≈ 1440 µM). Moreover, the MIC with Salmonella typhi [33] was more than 500 µg/mL; against Vibrio parahaemolyticus [34], 500 µg/mL (≈ 1440 µM); in the assay on Micrococcus luteus [35] it was 500 µg/mL (≈ 1440 µM); in the assay with Salmonella typhimurium [36] it was more than 500 µg/mL.
As to `OC(Cn1cncn1)(Cn1cncn1)c1ccc(F)cc1F` [FLUCONAZOLE], the MIC was 8 µg/mL (≈ 26.1 µM) in the assay on Cryptococcus neoformans [37], 10 µg/mL (≈ 32.7 µM) against Aspergillus niger [21], 4 µg/mL (≈ 13.1 µM) with Candida albicans [22] and 8 µg/mL (≈ 26.1 µM) with Candida tropicalis [23].

The record behind these values is ChEMBL document CHEMBL1781935, “Amberlite-IRA-402 (OH) ion exchange resin mediated synthesis of indolizines, pyrrolo [1,2-a] quinolines and isoquinolines: antibacterial and antifungal evaluation of the products” (2011).
